High-throughput results: PubChem BioAssay, several laboratories
Efflux pump mplx: antifungal efflux pump inhibition, Nile Red retention; S. cerevisiae Candida pump triplex; inhibition, % at 10 µM; actives 0.44% (n = 330,000); AID 485275;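 active = plate passing quality check with inhibition over a set limit, or well fluorescence over plate mean plus 4 SD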;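 also: Nile Red retained in pooled yeast measured as flow cytometry median fluorescence; higher means more Nile Red kept so more efflux inhibition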
Beta apoptosis: beta cell apoptosis inhibition; protection from apoptosis, % (concentration not given with the values); AID 435005; INS-1E cytokine-induced death, ATP luminescence, 48 h; percent of positive-control rescue, neutral wells zero; actives 0.8% (n = 300,000);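 active = Every replicate reaches about 75%, or at least half do and their mean reaches it too, limit read from the data; inconclusive = At least half of replicates reach the limit but their mean does not; inactive = Under half of replicates reach the limit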;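 also: higher means more ATP so stronger rescue from cytokine killing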
T cruzi repl: blocks replication of Trypanosoma cruzi; AID 1885; actives 1.4% (n = 300,000); inhibition, % (test concentration not listed); T. cruzi beta-gal in NIH3T3, luminescence, 90 h;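 active = mean inhibition across valid replicates above about 55%, limit read from the data; inconclusive = mean below that limit but half or more replicates reach it; inactive = mean below it, under half of replicates reach it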;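 also: signal also drops with host cell toxicity which is not excluded here; higher percent means less beta-gal luminescence so fewer parasites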
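Test system: β-gal T. cruzi (Tulahuen C4) inside NIH/3T3 cells / Quantity: 5,000 cells/well / Measured by: luminescence from GalScreen with 0.05% NP40, read after 60 min / Medium: DMEM plus 2% FBS / Measure: parasite load inhibition, % / Reagent: Tulahuen C4 trypomastigotes, 5000/well / Schedule: co-culture of at least 90 h after 3 h attachment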
SUMO Mot1 rescue: SUMOylation pathway inhibition by Mot1-301 growth rescue; actives 1% (n = 320,000); growth rescue, % at 18.8 µM; S. cerevisiae Mot1-301 growth rescue, ATP luminescence, 38.5C; percent above DMSO median, 100 means doubled;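 active = every valid replicate shows activation above 250% relative to neutral control wells; inactive = the rest, any valid replicate at or below 250%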
WT yeast gro inh: growth inhibition of WT yeast, mitochondrial fusion screen. actives 2.1% (n = 190,000). inhibition, % at 10 µM. mitochondrial fusion phenotypic screen, WT strain. AID 1362; in the data active = inhibition above about 58%; tested in S. cerevisiae
CSC inhib: blocks cancer stem cells | cancer stem cell-like cells viability, luminescence | inhibition, % at 7.5 µM | actives 1.1% (n = 300,000); in the data active = inhibition above about 75%; inconclusive = no clear call, values can overlap the other calls; tested in HMLE shEcad cells
Of the large screens only hits and unclear results are named; the others gave an inactive call; ! = not active in a repeat. Hits are enriched below; roughly 4.8% of the tested compounds scored in any of these assays.

CC(=O)Nc1sc2c(c1C(c1cccc(Cl)c1)N1CCN(CCO)CC1)CCCC2 (stereo unspecified)	none
CC(C)CCNC(=O)c1sc2ccc(S(=O)(=O)N3CCCCC3)cc2c1N	none (no result: CSC inhib)
Cc1c(N(C(=O)Nc2ccccc2)C2=NCC(C)S2)c(=O)n(-c2ccccc2)n1C (stereo unspecified)	WT yeast gro inh 82.1
CC12COC3(C(=O)Nc4ccc5ccccc5c4)CC1CCC32C (stereo unspecified)	WT yeast gro inh 77
Cc1ccc(-n2c3nc(=O)[nH]c(=O)c-3cc3cc([N+](=O)[O-])ccc32)cc1C	CSC inhib 84
CCOCCOCN(C#N)c1nc(OC)nc(N(C)C)n1	none
CC(C)(CNC(=S)NCCc1ccccc1)CNC(=S)NCCc1ccccc1	T cruzi repl 64.9 (no result: Efflux pump mplx, Beta apoptosis, SUMO Mot1 rescue, CSC inhib)
O=C(CN1CCN(c2ccc(O)cc2)CC1)Nc1cc([N+](=O)[O-])ccc1Cl	none
NNC(=O)c1cccc(COc2cccc(Br)c2)c1	WT yeast gro inh 73 (no result: CSC inhib)
Cc1ccccc1OC1C(=O)N(Cc2ccc3c(c2)OCO3)C1c1sccc1C (stereo unspecified)	Beta apoptosis 79
COc1ccc(C)cc1NC(=O)C1CCN(C(=O)C2CC(=O)N(c3ccc(C)cc3)C2)CC1 (stereo unspecified)	none (no result: WT yeast gro inh, CSC inhib)
COc1cc2c(cc1OC)C(c1cc3cccc(C)c3[nH]c1=O)N(C(=O)c1ccco1)CC2 (stereo unspecified)	T cruzi repl 58.2 (no result: WT yeast gro inh, CSC inhib)
Cc1ccc(C(=O)N2CCN(C)CC2)cc1[N+](=O)[O-]	none (no result: WT yeast gro inh)
CCN1CCCc2cc(CN(CCN3CCOCC3)C(=S)Nc3ccccc3OC)ccc21	T cruzi repl 57
CC(=O)Nc1cccc(C(=O)/C=C/c2ccc(/C=C/C(=O)c3cccc(NC(C)=O)c3)cc2)c1	CSC inhib 77.1
O=C(NNC(=O)C1CC(=O)N(Cc2ccccc2)C1)c1ccc(Br)cc1 (stereo unspecified)	none (no result: WT yeast gro inh)
O=C1Nc2ccc(F)cc2C12Nc1ccccc1-c1nnc(SCc3ccccc3Cl)nc1O2 (stereo unspecified)	WT yeast gro inh 68.9 (no result: CSC inhib)
Cc1cccc(NC(=S)NCC(C)CSc2ccc(Cl)cc2)c1 (stereo unspecified)	WT yeast gro inh 82, CSC inhib inconclusive
O=C(Nc1cccc([N+](=O)[O-])c1)c1cc2ccccc2cc1O	Beta apoptosis 100.1, CSC inhib 88.7 (no result: WT yeast gro inh)
Fc1ccccc1COc1ccc(-c2nnn(Cc3ccccc3F)n2)cc1	CSC inhib 80.6
O=C1ON=C(c2cccc([N+](=O)[O-])c2)/C1=C/c1ccc(O)cc1	none
CC1(C(=O)OCC(=O)Nc2ccc3ccccc3c2)CC1(Cl)Cl (stereo unspecified)	WT yeast gro inh 66
Cc1cc(=O)c(C(=O)Nc2cccc(C(=O)NC3CC3)c2)nn1-c1ccccc1Cl	none (no result: T cruzi repl, WT yeast gro inh, CSC inhib)
Clc1ccc(C(c2ccccc2Cl)C(Cl)Cl)cc1 (stereo unspecified)	CSC inhib 98 (no result: Beta apoptosis, T cruzi repl, WT yeast gro inh)
CC1Cc2ccccc2N1C(=O)CN1C(=O)COc2ccccc21 (stereo unspecified)	none (no result: CSC inhib)
Cc1ccc(Cc2c(C)[nH]c(=S)[nH]c2=O)cc1	none (no result: WT yeast gro inh)
Cc1ccc(S(=O)(=O)NCCNC(=O)CN2CCOCC2)cc1	none (no result: Beta apoptosis, WT yeast gro inh)
Cc1ccc(N2CCN(CCc3nc4cc(NC(=O)c5ccco5)ccc4n3C)CC2)cc1	none
CCOC(=O)C1CCN(CC(O)COc2ccc(C(C)(C)CC)cc2)CC1 (stereo unspecified)	none
Cc1ccc(N(Cc2ccco2)C(=O)c2ccc(N3CCCCC3)c([N+](=O)[O-])c2)cc1	T cruzi repl 56.2
CC(C)NC(=O)NC(=O)COC(=O)c1cc(S(=O)(=O)N2CCCCC2)ccc1N1CCOCC1	none (no result: Beta apoptosis, WT yeast gro inh)
CC(C(=O)Nc1ccc(O)cc1C(=O)O)N1C(=O)/C(=C\c2cccs2)SC1=S (stereo unspecified)	none (no result: WT yeast gro inh)
CN1CCN(CCCN2c3ccccc3Sc3ccc(Cl)cc32)CC1	WT yeast gro inh 93.9, CSC inhib 93.7!
Cc1ccc(NC(=O)C2SC(=Nc3ccccc3)C(C(=O)Nc3ccc(Cl)cc3)=C2N)cc1 (stereo unspecified)	WT yeast gro inh 66.0 (no result: Efflux pump mplx, Beta apoptosis, T cruzi repl, SUMO Mot1 rescue, CSC inhib)
Cn1ncc2c(N3CCC(Cc4ccccc4)CC3)ncnc21	none
COc1ccc(S(=O)(=O)N2CCN(C(=O)c3ccc([N+](=O)[O-])o3)CC2)cc1	T cruzi repl 56.1 (no result: Beta apoptosis, WT yeast gro inh)
O=C1c2ccccc2C(=O)c2cc(S(=O)(=O)Nc3ccccc3)ccc21	WT yeast gro inh 72
CCOC(=O)c1sc(NC(=S)NC(=O)c2ccco2)nc1C	none
CCOc1cccc(/C=C/c2ccc3cccc(O)c3n2)c1OC	T cruzi repl 84, CSC inhib inconclusive (no result: Beta apoptosis, WT yeast gro inh)
CCOC(=O)c1cc2c(ccn2C)n1Cc1ccc(Cl)cc1	none
COc1ccc(OC)c(S(=O)(=O)NCCS(=O)(=O)N2CCN(c3ccccc3)CC2)c1	none (no result: WT yeast gro inh)
COc1ccc(CN(C)C(C)C(=O)N(C)CC(=O)Nc2ccc(C)cc2)cc1F (stereo unspecified)	none (no result: T cruzi repl, WT yeast gro inh)
CCn1c(N)nc2c1c(=O)n(C)c(=O)n2C	none
Clc1ccccc1CSc1cc2c(nn1)-c1ccccc1CC2	none
CCOc1ccccc1CNC(=O)c1ccc(Sc2ccc(Cl)cc2)c(NC(C)=O)c1	WT yeast gro inh 64.8
COc1ccc(-c2cc3c(=O)n(CC(=O)NCCCN4CCC(N5CCCCC5)CC4)nc(C)n3n2)cc1	T cruzi repl 55.8 (no result: WT yeast gro inh)
Cc1cc(Cl)ccc1OCCCC(=O)N1CCN(C)CC1	none
Cc1cc(C)n(-c2nc(NCCO)c3c4c(sc3n2)CCCC4)n1	Beta apoptosis 80
Cc1cc(N2CCN(c3ccc([N+](=O)[O-])c4cccnc34)CC2)c2ccccc2n1	none
Cc1ccc(C)c(NC(=S)N=Nc2c(O)n(C)c3ccc(S(=O)(=O)N4CCOCC4)cc23)c1	none
COc1ccccc1NS(=O)(=O)c1ccc(N/N=C/c2c(C)nn(-c3ccccc3)c2N2CCCC2)c([N+](=O)[O-])c1	T cruzi repl 66
COC(=O)c1ccc(/C=C/c2c(-c3ccsc3)oc3ccc(N4CCOCC4)cc23)cc1	CSC inhib 109 (no result: WT yeast gro inh)
Cc1onc(-c2c(F)cccc2Cl)c1C(=O)O/N=C(\N)c1ccc([N+](=O)[O-])o1	T cruzi repl 60 (no result: WT yeast gro inh)
Cc1ccc(NC(=S)NCC(C)CSc2ccc(Cl)cc2)cc1 (stereo unspecified)	WT yeast gro inh 81
S=C(NCCc1ccccc1)Nc1ccc(Nc2ccccc2)cc1	Beta apoptosis 91.7, WT yeast gro inh 82.5
Cc1ccc(NC(=O)C(C)OC(=O)/C=C/c2ccccc2)cc1 (stereo unspecified)	none (no result: WT yeast gro inh)
Cc1ccc(C)c(Sc2ccc(NC(=O)CCN3C(=O)NC4(CCCC4)C3=O)cc2)c1	none (no result: T cruzi repl, WT yeast gro inh, CSC inhib)
Cc1cc2c(NCCc3ccccc3)ncnc2s1	Beta apoptosis 108 (no result: WT yeast gro inh)
CC(C)(C)c1ccccc1NC(=S)NC1CCCCC1	WT yeast gro inh 66.2
CC1CCCC(C)N1C(=O)CN1C(=O)c2ccccc2S1(=O)=O (stereo unspecified)	none (no result: Beta apoptosis, T cruzi repl, SUMO Mot1 rescue, WT yeast gro inh, CSC inhib)
COc1ccc(/C=C/c2nc3ccccc3n2Cc2ccc(OC)c(OC)c2)cc1	SUMO Mot1 rescue 353
CC(C)c1nc2sc3ccccc3c(=O)c2c(=O)n1Cc1ccccc1	CSC inhib 77 (no result: WT yeast gro inh)
COc1ccc(N2CCN(C(=O)COc3ccc(S(=O)(=O)N4CCOCC4)cc3C)CC2)cc1	none (no result: WT yeast gro inh)
Cc1nn(-c2ccccc2)c(N2CCCC2)c1/C=N/Nc1ccc(S(=O)(=O)Nc2ccccc2)cc1[N+](=O)[O-]	CSC inhib inconclusive
Cc1ccc(Cl)cc1NC(=O)c1ccccc1OCC(=O)Nc1ccc(Cl)cc1	CSC inhib 78
CCCc1nc2sc3ccccc3c(=O)c2c(=O)n1Cc1ccc(OC)cc1	Beta apoptosis 100 (no result: WT yeast gro inh)
COCCCn1c(SCc2ccccc2)nc2cc(OC)c(OC)cc2c1=N	T cruzi repl 56
COc1ccc(C2(C)NC(=O)N(CC(=O)Nc3c(C)n(C)n(-c4ccccc4)c3=O)C2=O)cc1 (stereo unspecified)	none (no result: WT yeast gro inh)
O=C(C1=C[C@@H](c2ccc(Br)cc2)C[C@@H](OCCCCO)O1)N1CCN(Cc2ccc3c(c2)OCO3)CC1	none (no result: Efflux pump mplx)
